According to ChEMBL document CHEMBL5344415, “Synthesis and Characterization of Phenylalanine Amides Active against Mycobacterium abscessus and Other Mycobacteria” (J Med Chem, 2023):
pEC50: −log10 of the molar value. In brackets after ≈: the same amount, converted by molar mass.

Tests used:
NIH3T3 = test: (§1) Cytotoxicity against mouse NIH3T3 cells assessed as reduction in cell viability incubated for 72 hrs by SRB assay; assay type: toxicity, cell-based; conditions: nih3t3
HeLa = test: Cytotoxicity against human HeLa cells assessed as reduction in cell viability incubated for 72 hrs by SRB assay; assay type: toxicity, cell-based
HT-29 = test: Cytotoxicity against human HT-29 cells assessed as reduction in cell viability incubated for 72 hrs by SRB assay; assay type: toxicity, cell-based
[1] = system: Mycobacteroides abscessus; test: Antibacterial activity against Mycobacterium abscessus Bamboo harboring inactive clarithromycin-sensitive erm41 C28 sequevar assessed as bacterial growth inhibition incubated for 3 days in 7H9 medium by optical density based method; assay type: functional; conditions: 72 h, time 3 day
[2] = Kinetic solubility of compound in PBS at 0.78 to 500 uM measured immediately by nephelometric method; assay type: physicochemical; conditions: buffer, dose 0.78-500 µM
Outline: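 DMSO stocks prediluted in DMSO, then diluted 1:50 into PBS (2 % DMSO final) and read immediately by nephelometry at 0.78–500 μM; blank-corrected data fitted by segmental regression; quadruplicates from one stock.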

[3] = system: Mycolicibacterium smegmatis; test: Antibacterial activity against Mycobacterium smegmatis mc2 155 expressing tomato RFP assessed as bacterial growth inhibition incubated for 3 days in 7H9 medium by RFP fluorescence based broth microdilution method; assay type: functional; conditions: mc2 155, 72 h, time 3 day
Outline: (§2)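 Broth microdilution in 7H9 with 10 % ADS and 0.05 % Tween 80. Twofold nine-point dilution series. Inoculum 5 x 10⁵ cells/mL taken from a mid-log preculture. Incubation at 37 °C, 3 days for M. smegmatis and M. abscessus, 5 days for M. intracellulare. Read-out by RFP fluorescence (ex 544/em 590 nm). Controls were 1 % DMSO and 100 μM amikacin. MIC₉₀ from duplicates, averaged.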

[4] = system: Mycobacterium intracellulare; test: Antibacterial activity against Mycobacterium intracellulare ATCC 35761 expressing tomato RFP assessed as bacterial growth inhibition incubated for 5 days in 7H9 medium by RFP fluorescence based broth microdilution method; assay type: functional; conditions: ATCC 35761, 120 h, time 5 day; outline: as §2
[5] = system: Mycobacteroides abscessus; test: Antibacterial activity against Mycobacterium abscessus ATCC 19977 expressing tomato RFP assessed as bacterial growth inhibition incubated for 3 days in 7H9 medium by RFP fluorescence based broth microdilution method; assay type: functional; conditions: ATCC 19977, 72 h, time 3 day; outline: as §2
A2780 = test: Cytotoxicity against human A2780 cells assessed as reduction in cell viability incubated for 72 hrs by SRB assay; assay type: toxicity, cell-based
[6] = system: Mycobacteroides abscessus; test: Antibacterial activity against Mycobacterium abscessus ATCC 19977 expressing tomato RFP assessed as bacterial growth inhibition incubated for 3 days in MHII medium by RFP fluorescence based broth microdilution method; assay type: functional; conditions: ATCC 19977, 72 h, time 3 day
Outline: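 Broth microdilution in MHII broth with 0.05 % Tween 80, against the RFP-expressing strain. Twofold nine-point dilution series. Inoculum 5 x 10⁵ cells/mL from a mid-log preculture. Incubated 3 days at 37 °C. Read-out by RFP fluorescence (ex 544/em 590 nm). Controls were 1 % DMSO and 100 μM amikacin. MIC₉₀ from duplicates, averaged.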

A-375 = test: Cytotoxicity against human A-375 cells assessed as reduction in cell viability incubated for 72 hrs by SRB assay; assay type: toxicity, cell-based
[7] = system: Mycobacterium tuberculosis; test: Antibacterial activity against Mycobacterium tuberculosis H37Rv ATCC 27294 assessed as bacterial growth inhibition incubated for 7 days in 7H9 medium by optical density based microplate reader analysis; assay type: functional; conditions: H37Rv ATCC 27294, 168 h, time 7 day
Outline: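 Compounds serially diluted in flat-bottom 96-well plates. Mid-log culture mixed in to a final OD₆₀₀ of 0.05. Sealed plates incubated in humidified boxes at 37 °C for 7 days with shaking at 80 rpm. Turbidity read at 600 nm. MIC₉₀ taken from dose–response curves. Two biological replicates, averaged.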

[8] = system: Mycobacteroides abscessus; test: Antibacterial activity against Mycobacterium abscessus ATCC 19977 expressing tomato RFP infected in human THP-1 cells assessed as bacterial growth inhibition incubated for 4 days in RPMI medium by RFP fluorescence based assay; assay type: functional; conditions: ATCC 19977, 96 h, time 4 day
Outline: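 RFP M. abscessus washed, moved into RPMI, filtered through 5 µm and opsonised with 10 % human serum for 30 min. THP-1 cells infected at MOI 5:1 with PMA 40 ng/mL for 4 h at 37 °C, then washed. Infected cells (1x10⁵/well) given a ten-point twofold series. Incubated 4 days at 37 °C, 5 % CO₂. Cells PFA-fixed and DAPI-stained. RFP quantified by imaging. Controls were DMSO and 1.5 µM bedaquiline. Duplicate.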

MCF7 = test: Cytotoxicity against human MCF7 cells assessed as reduction in cell viability incubated for 72 hrs by SRB assay; assay type: toxicity, cell-based
[9] = as §1; assay type: toxicity, cell-based; conditions: mouse, NIH3T3 cells
HEK293 = test: Cytotoxicity against HEK293 cells assessed as reduction in cell viability incubated for 72 hrs by SRB assay; assay type: toxicity, cell-based, Homo sapiens
[10] = system: Mycobacteroides abscessus; test: Antibacterial activity against MMV688845-resistant Mycobacterium abscessus Bamboo 845R-2.1 harboring rpoB/beta subunit P473L mutation assessed as bacterial growth inhibition incubated for 3 days by optical density based analysis; assay type: functional; conditions: Bamboo 845R-2.1, 72 h, time 3 day
Outline: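 Tenfold-point twofold dilution series in 7H9, final DMSO 1 %. Final ranges typically 50–0.098 or 6.25–0.012 μM. Mid-log culture added to an initial OD₆₀₀ of 0.05 (5*10⁶ CFU/mL). Incubated 3 days at 37 °C with shaking at 110 rpm. Growth taken as OD₆₀₀ on day 3 minus day 0, as % of drug-free wells. MIC₉₀ read visually from the curves. Clarithromycin as control. Two biological replicates, averaged.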

[11] = system: Mycobacteroides abscessus; test: Bactericidal activity against Mycobacterium abscessus ATCC 19977 assessed as reduction in viable bacteria at 6.25 uM incubated for 4 days by microplate dilution assay relative to control; assay type: functional; conditions: time 4 day
[12] = system: Mycobacteroides abscessus; test: Bactericidal activity against Mycobacterium abscessus ATCC 19977 assessed as reduction in viable bacteria at 3.13 uM incubated for 4 days by microplate dilution assay relative to control; assay type: functional; conditions: time 4 day
Outline: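 After 4 days in the microplate dilution assay, 10 µl samples (undiluted or 1:100) were plated on 7H10 with glycerol, ADS and 400 µg/mL hygromycin. Colonies counted after 4 days at 37 °C. Done in triplicate. CFU/mL compared with the inoculum counted before incubation.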

Row | SMILES | pEC50 (NIH3T3) | pEC50 (HeLa) | pEC50 (HT-29) | MIC50 [1] [µM] | MIC90 [1] [µM] | Kinetic_solubility [2] [µM] | MIC90 [3] [µM] | MIC90 [4] [µM] | MIC90 [5] [µM] | pEC50 (A2780) | MIC90 [6] [µM] | pEC50 (A-375) | MIC90 [7] [µM] | MIC50 [8] [µM] | MIC90 [8] [µM] | pEC50 (MCF7) | pEC50 (HEK293) | further results
1 | O=C(N[C@H](Cc1ccccc1)C(=O)Nc1cc(F)ccc1N1CCSCC1)c1ccccc1F | 4.55 | 4.55 | < 4.52 | 1.15 (≈ 0.554 µg/mL) | 12 (≈ 5.78 µg/mL) | 31 | 6.25 (≈ 3.01 µg/mL) | 0.78 (≈ 0.376 µg/mL) | 25 (≈ 12 µg/mL) | 4.55 | 25 (≈ 12 µg/mL) | 4.53 | 1.56 (≈ 0.751 µg/mL) | 3.13 (≈ 1.51 µg/mL) | 100 (≈ 48.2 µg/mL) | < 4.52 |  | 
2 | O=C(N[C@H](Cc1ccccc1)C(=O)Nc1ccccc1N1CC[S+]([O-])CC1)c1cccs1 |  | < 4.52 | < 4.52 | 0.33 (≈ 0.154 µg/mL) | 2 (≈ 0.935 µg/mL) | 271 | 1.56 (≈ 0.729 µg/mL) | 0.1 (≈ 0.0468 µg/mL) | 3.13 (≈ 1.46 µg/mL) | < 4.52 | 6.25 (≈ 2.92 µg/mL) | < 4.52 | 0.4 (≈ 0.187 µg/mL) | 3.13 (≈ 1.46 µg/mL) | 25 (≈ 11.7 µg/mL) | < 4.52 | < 4.52 | EC50 at 72 h [9]: > 30 µM; MIC90 [10]: > 100 µM; Activity [11]: 99%; Activity [12]: 58%
3 | O=C(N[C@H](Cc1ccccc1)C(=O)Nc1cc(F)ccc1N1CCS(=O)(=O)CC1)c1cccs1 | 4.57 | < 4.52 | < 4.52 | 0.43 (≈ 0.216 µg/mL) | 6.5 (≈ 3.26 µg/mL) | 70 | 1.56 (≈ 0.783 µg/mL) | 0.2 (≈ 0.1 µg/mL) | 6.25 (≈ 3.14 µg/mL) | 4.62 | 3.13 (≈ 1.57 µg/mL) | < 4.52 | 0.78 (≈ 0.391 µg/mL) | 0.39 (≈ 0.196 µg/mL) | 3.13 (≈ 1.57 µg/mL) | 4.63 | < 4.52 | 
4 | O=C(N[C@H](Cc1cccs1)C(=O)Nc1ccccc1N1CCOCC1)c1cccs1 | 4.54 | < 4.52 | 4.53 | 2.4 (≈ 1.06 µg/mL) | 9 (≈ 3.97 µg/mL) | 41 | 1.56 (≈ 0.689 µg/mL) | 1.56 (≈ 0.689 µg/mL) | 12.5 (≈ 5.52 µg/mL) | 4.53 | 12.5 (≈ 5.52 µg/mL) | < 4.52 | 6.25 (≈ 2.76 µg/mL) | 12.5 (≈ 5.52 µg/mL) | > 100 | < 4.52 |  | 
